Source: publication PMC3419596 (Cell stem cell, 2012)
Entries after “also recorded” stand apart in the source; their conditions may differ. Where two headings read alike, the source gives them in different places. Values belong to the molecule of their own block, whether it stands above or below them.

Tests used:
Myh6-GFP mESC = assay: mESC cardiogenesis assay, Myh6-GFP reporter; type: cell-based, mouse
T-GFP mESCs = assay: Mesoderm inhibition assay, T-GFP mESC flow cytometry; type: cell-based, mouse; conditions: added at day 1 of differentiation
TGFβ2 signaling = assay: SBE4-Luc; type: cell-based, human; conditions: for IC50: read-out: IC50 TGFβ2 signaling inhibition (SBE4-Luc)
Summary of the method: (§1)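 HEK293T cells grown in high-glucose DMEM with 1% FBS are co-transfected with SBE4-firefly luciferase and CMV-Renilla luciferase. After 12 h adhesion they are stimulated with Activin A or TGFβ2 (15 ng/ml each), with inhibitor added at the same time. Luminescence is read by dual-luciferase assay. IC50 comes from a log(inhibitor) vs normalized response fit, with toxic doses excluded; Emax is given as % inhibition. Data are mean ± SEM.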

TGFBR2 [1] = assay: TGFBR2 internalization; type: cell-based; conditions: HA-TGFBR2-mCherry, presence of TGFβ2 ligand
H9 hESC = assay: hESC; type: cell-based, human
[2] = molecular target: type II (TGFBR2) TGFβ receptor (Homo sapiens, UniProt P37173); assay: TGFBR2 kinase activity; type: biochemical
Sequence of type II (TGFBR2) TGFβ receptor (P37173 23-567, species assumed): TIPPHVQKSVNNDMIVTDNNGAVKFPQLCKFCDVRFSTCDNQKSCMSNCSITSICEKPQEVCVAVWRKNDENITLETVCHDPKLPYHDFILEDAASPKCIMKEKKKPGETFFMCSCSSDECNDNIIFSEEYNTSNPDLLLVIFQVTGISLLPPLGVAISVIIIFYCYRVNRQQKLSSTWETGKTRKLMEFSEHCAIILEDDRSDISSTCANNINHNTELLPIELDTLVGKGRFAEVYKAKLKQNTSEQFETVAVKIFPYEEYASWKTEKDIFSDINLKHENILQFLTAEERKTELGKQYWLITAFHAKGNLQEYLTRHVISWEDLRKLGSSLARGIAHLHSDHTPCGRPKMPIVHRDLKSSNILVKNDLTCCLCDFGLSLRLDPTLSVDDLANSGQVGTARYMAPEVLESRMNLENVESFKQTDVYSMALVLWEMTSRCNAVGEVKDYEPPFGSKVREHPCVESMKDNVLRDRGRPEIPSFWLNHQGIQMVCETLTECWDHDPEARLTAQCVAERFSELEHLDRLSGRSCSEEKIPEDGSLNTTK

Wnt signaling = Wnt signaling inhibition; type: cell-based
[3] = system: TGFβ2 signaling (Lefty1 target gene); assay: Lefty1 mRNA in Cripto−/− mESC, TGFβ2-induced; type: cell-based, mouse; conditions: Cripto−/− mESCs
Summary of the method: (§2)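 Cripto−/− mESCs are moved to serum-free conditions. At day 2 of embryoid body formation they receive 15 ng/ml Activin A or 15 ng/ml TGFβ2 together with test compound. Lefty1 mRNA is measured by RT-qPCR (SYBR Green) on cDNA from total RNA. The TGFβ2 arm is also run as a time course, with a serum-free-medium-alone control. Data are mean ± SEM of ≥3 biological replicates; Student's t-test.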

mESC = assay: RT-qPCR of germ layer and lineage markers in mESC; type: cell-based, mouse
calcium channel = assay: Calcium inhibition as mechanism of ITD-1 activities
[4] = system: SMAD2/3 phosphorylation induced by TGFβ2; assay: p-SMAD2/3 Western blot in HEK293T cells, TGFβ2 stimulation; type: cell-based, human
Summary of the method: (§3)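 HEK293T cells are treated with test compound and stimulated with Activin A or TGFβ. Cells are washed in cold PBS, lifted with enzyme-free buffer and lysed in ice-cold RIPA with protease and phosphatase inhibitors. Lysates are run on 10% SDS-Tris-glycine gels, blotted to PVDF and blocked and probed in 5% skim milk/TBST; detection by ECL or infrared imaging. p-SMAD2/3 is normalized to GAPD and total SMAD2/3 and reported as % inhibition.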

TGFBR1 = TGFBR1 protein levels by Western blot, overexpressed in HEK293T; type: cell-based, human; conditions: 24h, 5μM
[5] = molecular target: type I (TGFBR1) TGFβ receptor (Homo sapiens, UniProt P36897); assay: TGFBR1 kinase activity; type: biochemical
Sequence of type I (TGFBR1) TGFβ receptor (P36897 34-503, species assumed): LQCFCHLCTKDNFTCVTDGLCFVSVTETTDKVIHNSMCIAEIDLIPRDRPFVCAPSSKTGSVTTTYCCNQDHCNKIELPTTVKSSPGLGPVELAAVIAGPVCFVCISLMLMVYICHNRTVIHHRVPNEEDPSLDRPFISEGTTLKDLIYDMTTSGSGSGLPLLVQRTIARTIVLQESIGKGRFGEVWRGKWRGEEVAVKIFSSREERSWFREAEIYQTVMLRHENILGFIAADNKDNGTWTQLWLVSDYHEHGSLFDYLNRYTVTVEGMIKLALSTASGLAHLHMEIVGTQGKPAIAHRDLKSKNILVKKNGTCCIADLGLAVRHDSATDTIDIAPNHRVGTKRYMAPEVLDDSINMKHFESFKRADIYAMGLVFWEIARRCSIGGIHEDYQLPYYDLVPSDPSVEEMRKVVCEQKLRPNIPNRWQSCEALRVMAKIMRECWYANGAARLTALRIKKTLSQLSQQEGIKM

[6] = system: Activin A signaling (Lefty1 target gene); assay: Lefty1 mRNA in Cripto−/− mESC, Activin A-induced; type: cell-based, mouse; conditions: 5μM, Cripto−/− mESCs
Summary of the method: as §2

[7] = system: SMAD2/3 phosphorylation induced by Activin A; assay: p-SMAD2/3 Western blot in HEK293T cells, Activin A stimulation; type: cell-based, human
Summary of the method: as §3

[8] = system: other tyrosine kinase receptors; assay: Levels of other tyrosine kinase receptors; type: cell-based
HA-TGFBR2-mCherry = assay: Flow cytometry receptor degradation assay with HA-TGFBR2-mCherry in HEK293T; type: cell-based, human
HEK293T cells = assay: Toxicity control for inhibitory activity; type: cell-based, human
Summary of the method: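 Toxicity in the reporter assays is judged from Renilla luciferase levels, Alamar Blue viability or microscopy. Doses judged toxic are removed before IC50/EC50 curve fitting.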

Activin A signaling = assay: SBE4-Luc; type: cell-based, human; conditions: HEK293T, Activin A 15ng/ml
Summary of the method: as §1

BMP signaling = BMP signaling inhibition; type: cell-based
[9] = system: Cripto−/− mESC, Activin A-induced mesoderm; assay: T gene expression in Cripto−/− mESC, mesoderm induced by Activin A; type: cell-based, mouse
Summary of the method: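 Mesoderm assay in Cripto−/− mESCs under serum-free conditions. At day 2 of embryoid body formation, cells are given 15 ng/ml Activin A plus test compound. T (Brachyury) mRNA is quantified by RT-qPCR (SYBR Green) on cDNA from total RNA and compared with no-Activin and Activin-alone controls. Data are mean ± SEM of ≥3 biological replicates; Student's t-test.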

[10] = system: Cripto−/− mESC, TGFβ2-induced mesoderm; assay: T gene expression in Cripto−/− mESC, mesoderm induced by TGFβ2; type: cell-based, mouse
Summary of the method: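 Cripto−/− mESC were moved to serum-free conditions as embryoid bodies. At day 2 of EB formation they received 15 ng/ml TGFβ2 together with test compound. T expression was measured by RT-qPCR. Comparisons were made against a no-TGFβ2 control and against TGFβ2 alone. Mean ± SEM of ≥3 biological replicates; Student's t-test.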

TGFBR2 [11] = assay: TGFBR2 protein levels by Western blot; type: cell-based, human; conditions: overexpressed in HEK293T, 24h, 5μM
TGFBR2 [12] = molecular target: TGFBR2 (Homo sapiens, UniProt P37173); assay: TGFBR2 protein levels by Western blot; type: cell-based; conditions: HEK293T, DLD1 and A549 cells, 5μM
Sequence of TGFBR2 (Homo sapiens, UniProt P37173) (P37173 23-567): as the sequence (P37173 23-567, species assumed) above

[13] = added day 3-5 of differentiation
[14] = given at day 1 of differentiation

Molecule: c1ccc(-c2[nH]ncc2-c2ccnc3ccccc23)nc1 [LY-364947, reference compound]
cardiogenesis (Myh6-GFP) (Myh6-GFP mESC; [13]): drove cardiomyogenesis | mesoderm induction (T-GFP+ cells) (T-GFP mESCs): diminished the number of mesoderm cells

Molecule: c1cc(-c2cnn3cc(-c4ccc(OCCN5CCCCC5)cc4)cnc23)ccn1 [Dorsomorphin]
mesoderm induction (T-GFP+ cells) (T-GFP mESCs): did not affect mesoderm

Molecule: CCOC(=O)C1=C(C)NC2=C(C(=O)CC(C)(C)C2)C1c1ccc(-c2ccccc2)cc1 (stereo not drawn) [ITD-1(+)]
cardiogenesis (Myh6-GFP) (Myh6-GFP mESC; [13]): drove cardiomyogenesis

IC50 (TGFβ2 signaling; Homo sapiens, HEK-293T): 70 nM
Molecule: NC(=O)c1ccc(-c2nc(-c3ccc4c(c3)OCO4)c(-c3ccccn3)[nH]2)cc1 [SB-431542, reference compound]
immediate internalization of TGFBR2 (TGFBR2 [1]): abolished internalization | cardiogenesis (Myh6-GFP) (Myh6-GFP mESC; [13]): drove cardiomyogenesis | cardiogenesis in hESC (H9 hESC; mesoderm patterning stage, data not shown): completely blocked cardiogenesis | mesoderm induction (T-GFP+ cells) (T-GFP mESCs): diminished the number of mesoderm cells

Molecule: IWP
mesoderm induction (T-GFP+ cells) (T-GFP mESCs): diminished the number of mesoderm cells

IC50 (TGFβ2 signaling; HEK293T, TGFβ2 15ng/ml): 850 nM | TGFBR2 kinase activity [2]: did not block the kinase activity | TGFBR1 kinase activity [5]: did not block the kinase activity | Emax, maximal depletion of HA-TGFBR2 (HA-TGFBR2-mCherry; cell surface receptor): ~ 80% | time needed to reduce TGFBR2 levels (HA-TGFBR2-mCherry; time course, flow cytometry): At least 6 h | time of maximum reduction of TGFBR2 levels (HA-TGFBR2-mCherry; time course, flow cytometry): ≤ 24 h | Emax, maximal depletion of TGFBR2-mCherry (HA-TGFBR2-mCherry; total receptor): ~ 50% | endogenous TGFBR2 levels (TGFBR2 [12]): decreased endogenous TGFBR2 levels
Molecule: CCOC(=O)C1=C(C)NC2=C(C(=O)CC(C)(C)C2)C1c1ccc(-c2ccccc2)cc1 (stereo not drawn) [ITD-1]
efficacy of TGFβ2 signaling inhibition (Emax, % inhibition) (TGFβ2 signaling; HEK293T, SBE4-Luc): 92% | immediate internalization of TGFBR2 (TGFBR2 [1]): did not block immediate internalization of TGFBR2 | Wnt signaling inhibition (Wnt signaling): did not inhibit Wnt signaling; also recorded: not inhibited | induction of Lefty1 in response to TGFβ2 ([3]; 5μM): effectively blocked induction | additional time needed to inhibit Lefty1 expression compared to SB-431542 ([3]; TGFβ2 treatment): ~ 3 h | cardiogenesis (Myh6-GFP) (Myh6-GFP mESC; added day 1-3 of differentiation, before mesoderm induction): completely abolished cardiogenesis | cardiogenesis (Myh6-GFP) (Myh6-GFP mESC; [13]): drove cardiomyogenesis; also recorded: optimally promoted cardiogenesis and beating cell clusters | germ layer markers at day 5 (RT-qPCR) (mESC; [14]): induced ectoderm at the expense of mesoderm | lineage markers at day 10 (RT-qPCR) (mESC; [14]): markers for mesoderm tissues such as heart, endothelium, smooth muscle and blood were all downregulated, while neural markers were upregulated | marker expression at day 5 (RT-qPCR) (mESC; mESC treated day 3-5): only the cardiac progenitor specific markers Kdr and Mesp1 were increased | marker expression at day 10 (RT-qPCR) (mESC; mESC treated day 3-5): only cardiac-specific markers were increased | role of calcium inhibition in ITD-1 activities (calcium channel): no evidence was found for a role through calcium inhibition | phosphorylation of SMAD2/3 induced by TGFβ2 [4]: potently blocked phosphorylation | enhancement of TNNT2+ cardiomyocyte yield (H9 hESC; added day 1-5, analysed day 6): ~ 30% | resulting cardiomyocytes (TNNT2+) (H9 hESC; added day 1-5, analysed day 6): ~ 60% | TGFBR1 protein levels (TGFBR1): did not affect TGFBR1 | induction of Lefty1 in response to Activin A [6]: not to Activin A | phosphorylation of SMAD2/3 in response to Activin A [7]: only minimally | effect on other tyrosine kinase receptors [8]: did not affect other tyrosine kinase receptors | toxicity as cause of inhibitory activity (HEK293T cells): Toxicity was not responsible | Activin A signal inhibition (SBE4-Luc) (Activin A signaling): weak and partial inhibitor | BMP signaling inhibition (BMP signaling): not inhibited | mesoderm induced by Activin A (T gene expression) [9]: not by Activin A | mesoderm induced by TGFβ (T gene expression) [10]: selectively blocked mesoderm induced by TGFβ | TGFBR2 protein levels (TGFBR2 [11]): strongly downregulated TGFBR2 protein levels | mesoderm induction (T-GFP+ cells) (T-GFP mESCs): diminished the number of mesoderm cells

B1: TGFβ2: TGFβ family member ligand added to ESC cultures (protein, UniProt P61812 303-414, looked up)
Transforming growth factor …: ALDAAYCFRNVQDNCCLRPLYIDFKRDLGWKWIHEPKGYNANFCAGACPYLWSSDTQHSRVLSLYNTINPEASASPCCVSQDLEPLTILYYIGKTPKIEQLSNMIVKSCKCS
cardiogenesis (Myh6-GFP) (Myh6-GFP mESC; [13]): inhibited cardiogenesis
